This sample holds only a part of the variants without activity.

The labels stand for the following.
B1: tRNA (parent)
chain: GUUCCGUUGGCGUAAUGGUAACGCGUCUCCCUCCUAAGGAGAAGACUGCGGGUUCGAGUCCCGUACGGAACG

In the data set the parent is B1. The data set is described as follows: yeast fitness relative to wild type (ratio to wild type); higher = fitter; tRNA-Arg(CCU), competitive growth, 37 C, YPD. In outline: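 For this measurement, the tRNA-Arg(CCU) gene was varied by chemical synthesis at a 3% per-site mutation rate across 69 sites, and each variant was placed at the native genomic locus in Saccharomyces cerevisiae. The pooled strains went through a 24-hour competition in YPD at 37°C in six parallel replicates, with amplicons from start and end populations read by 100-nucleotide paired-end sequencing. Darwinian fitness relative to wild type followed from the change in each genotype's frequency. Genotypes needed ≥ 100 starting reads, and estimates < 0.5 were set to 0.5.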
In the case of GUCCCGUUGGCGUAAUGGUAACGCGUCUCCCUCCUAGGGAGAAGACUGCGGGUUCGAGUCCCGUACGGAUCG [U3C A37G A70U], the yeast fitness stood at 0.568. As for GUCCCGUUGGCGUAAUGGUGACGCGUCUCCCUCCUAAGGAGAAGACUGCGGGUUCGAGCCCCGUACGGCACG [U3C A20G U59C A69C], the yeast fitness was found to be 0.79. Under GUCCCGUUGGCGUAAUGGUUACGCGUCUCGCUUCUAAGGAGAAGACUGCGGGUUCGACUCCCGUACGGAACG [U3C A20U C30G C33U G58C] stands at most 0.5. For the variant GUACCGUUGGCGUAAUGGUAACGCGUCUCCCUCCCAAGGAGAAGACUGCGGGUUCGCGUCCCGUACGGAACG [U3A U35C A57C], the yeast fitness is at most 0.5. Take GUCCCGUUGGCGUAAUGGUAGCGCGUCUCCCUCGUAAGGAGAAGACUGCGGGUUCGAGUCCCGUACGGCACG [U3C A21G C34G A69C]: the yeast fitness was at most 0.5. As to GUCCCGUUGGCGUUAUGGUAACGCGUCUCCCUCCUAAGGAGAAGACUGCGGGUUCGAGUCCCGUACGGAACG [U3C A14U], the yeast fitness amounted to 0.639.

As for GUCCCGUUGGCGUGAUGGUAACGCGUCUCCCUCCUAAGGAGAAGACUGCGGGUUCGAGUCCCGUACGGAACG [U3C A14G], the yeast fitness was determined as 0.917. Under GUCCCGUUGGCGUACUGGUAACGCGUCUCCCUCCUUAGGAGAAGACUGCGGGUUCGAGUCCCGUACGGAACG [U3C A15C A36U] stands at most 0.5. As to GUCCCGUUGGCGUACUGGUAACGCGUCUCCCUCCUCAGGAGAAGACAGCGGGUUCGAGUCCGGUACGGAACG [U3C A15C A36C U47A C62G], the yeast fitness is at most 0.5.

As to GUACCGUUGGCGUAAUGGUAACGCGUCUCCCUCCAAAGGAGAAGACUGCGGGUUCGAGUCCCGUACGGAACG [U3A U35A], the yeast fitness is 0.658. Under GUCCCGUUGGCGUAAUGGUAACGCGUCUCCCUCCUACGGAGAAGACUGCGGGUUCGGGUCCCGUACGCAACG [U3C A37C A57G G68C] stands at most 0.5.

As for GUCCCGUUGGCGUUAUGGUCACGGGUCUCCCUCCUAAGGAGAAGACUGCGGGUUUGAGUCCCGUACGGCACG [U3C A14U A20C C24G C55U A69C], the yeast fitness was at most 0.5.

Regarding GUACCGUUGGCGUAAUGGAAACGCGUCUCCCUCCUAAGGAGUACACUGCGGGUACGAGUCCCGUACGGAACG [U3A U19A A42U G44C U54A], the yeast fitness was at most 0.5. Take GUCCCGUUGGCGUAAUGGUAACGCGUCUCCCUCCUAAGGAGAAGACUGCGGGUUCGAGUCCCGUACGGAACG [U3C]: the yeast fitness turned out to be 0.996.

With GUACCGUUGGCGUAAUGGUAACGCGCCUCCCUCCUAAGGAGAAGACUGCGGGUUCGAGCCCCGUACGGAACG [U3A U26C U59C], the yeast fitness is at most 0.5.

On to GUACCGUUGGCGUAAUGGUAACGCGCCUCCCUCCUAAGGAGACGACUGCGGGUUCGAGUCCCGUACGGAUCG [U3A U26C A43C A70U], for which the yeast fitness was at most 0.5. As for GUACCGUUGGCGUAAUGGUAACGCGACUCCCUCUUAAGGAGAAGACGGCGGGUUCGAGUCCCGAACGGAACG [U3A U26A C34U U47G U64A], the yeast fitness is at most 0.5. As for GUCCCGUUGGCGUGAUGGUAAAGCGUGUCCCUCCUAAGCAGAAGACUGCGGGUUCGAGUCCGGUACGGAACG [U3C A14G C22A C27G G39C C62G], the figure is at most 0.5; as for GUACCGUUGGCGUAAUGGAAACGCGUCUCCCUACUAAGGAGAAGACUGUGGAUUCGAGUCCCGUACGGAACG [U3A U19A C33A C49U G52A], at most 0.5. Under GUCCCGUUGGCGUAAUGGUAACGCGUCUCCCUCCUCAGGAGACGACUGCGGGUUCGAGUCCCGUACGGCACG [U3C A36C A43C A69C] stands at most 0.5; under GUCCCGUUGGCGUAAUGGUAUCGCGUCUCCCUCCUAGGGAGAAAACUGCGGGUUCGAGUCCCAUACGGAACG [U3C A21U A37G G44A G63A], at most 0.5; under GUACCGUUGGCGUAAUGGUAACGCGUCUCCCUCCUAAGGAGAAGACUGCGGGUACCAGUCCCGUACGGAACG [U3A U54A G56C], 0.767.

Consider GUCCCGUUGGCGUAAUGGUCACGCGUCUCCCUCCUAAGGAGAAGAUUGCGGGUUCGAGUCCCGUACGGAACG [U3C A20C C46U], for which the yeast fitness is 1.06. Under GUCCCGUUGGCGUAAUGGUAACGCGUCUCCCUCCUACGGAGAAGACUGGGGGUUCGAGUCCCGUACGGAACG [U3C A37C C49G] stands at most 0.5; under GUCCCGUUGGCGUUAGGGAAACGCGUCUCCCUCCUAAGGAGGAGACUGCGGGUUCGAGUCGCGUACGGAACG [U3C A14U U16G U19A A42G C61G], at most 0.5; under GUCCCGUUGGCGUGAUGGUAACGCGUCUCUCUCCUAAGGAGAAGCGUGCGGGUUCGAGUCCCGUACGGCACG [U3C A14G C30U A45C C46G A69C], at most 0.5. As for GUCCCGUUGGCGUAAUGGUAACGCGUCUCCCUCCUAAGGGGAAGAAUGCGGGUUCGAGUCCCGUGCGGAACG [U3C A40G C46A A65G], the figure is 0.763. Under GUCCCGUUGGCGUAAUGGUGACGCGUCUCCCUCCUAAGGAGAAGACUGCGGGUUCGAGUCCCGUACGGAACG [U3C A20G] stands 0.917. As for GUACCGUUGGCGUAAUGGUAACGCGUCUCCCUCCUAAGGAGAAGACUGCGGGCUCGAGUCCCGUACGGAACG [U3A U53C], the yeast fitness came out at 0.668. Under GUACCGUUGGCGUAAUGGUAACGCGUCUCCCGCCUAAGGAGAAGACUGCGGGUUCGAGUCCCCUAUGGAACG [U3A U32G G63C C66U] stands at most 0.5; under GUCCCGUUGGCGUAAUGGUAUCGCGUCUCCCUCCUAAGGAGAAGACUGCCGGUUCGAGUCCCGUUCGGAACG [U3C A21U G50C A65U], at most 0.5; under GUCCCGUUGGCGUAAUGGUGACGCGUCUCCCUUCUAAGGGGAAGACUGCGGGUUCGAGUCCGGUACGGAUCG [U3C A20G C33U A40G C62G A70U], at most 0.5. Under GUCCCGUUGGCGUAUCGGUAACGCGUCUCCCUCUUAAGGAGAGGACUGCGGGUUCGAGUCCCGUACGGAACG [U3C A15U U16C C34U A43G] stands at most 0.5; under GUCCCGUUGGCGUAGUGGUAACGCGUCUCGCUCCUAAGGAGAAGACUGCGGGUUCAAGUCCCCUACAGAACG [U3C A15G C30G G56A G63C G67A], at most 0.5. Under GUACCGUUGGCGUAAUGGUAACGCGUCUCCCUCCAAAGGAGCAGACUGCGGGUUCGAGUCCCGUACGGAACG [U3A U35A A42C] stands 0.629; under GUCCCGUUGGCGUAAUGGUAUCGCGUCUCCCUCCUAAGGAGAAGACUGCGGGUUCGAGUCCCGUACGGUACG [U3C A21U A69U], 0.537; under GUACCGUUGGCGUAAUGGUAACGCGGCUCCCUCCUAAGGAGAAGACUGCGGGUUCGAGUCCCGUAUGGAACG [U3A U26G C66U], at most 0.5. Turning to GUCCCGUUGGCGUAAUGGUUACGCGUCUCCCUCCUAAGGAGAAGACUGCGGGUUCGAGUCCCGUACGGCACG [U3C A20U A69C], the yeast fitness amounted to 0.749.

The record behind these values is the RNAGym collection of RNA variant scans (doi:10.1126/science.aae0568).
